For two compounds, IC50 and viability results are on record in ChEMBL document CHEMBL3808301, “Bioactive Iridoid Glycosides from the Whole Plants of Rehmannia chingii” (J Nat Prod, 2016).

The subject of one data set is BV-2. Put plainly: Inhibition of LPS-induced NO production in mouse BV2 cells assessed as reduction in nitrite level pretreated for 24 hrs before LPS treatment for additional 24 hrs by Griess reaction method. The data set is classed as functional, cell-based. The essentials: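 BV2 microglia plated and preincubated 24 h, then exposed to LPS 0.3 μg/mL for a further 24 h. Nitrite in the culture supernatant measured by Griess reaction at OD 550 nm against a NaNO2 standard. Curcumin served as positive control. IC50 given as mean ± SD of three independent experiments.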
For orientation: The Griess reaction detects nitrite, a stable product of nitric oxide.

In another data set the test system is A2780. Nature of the data set: Cytotoxicity against human A2780 cells by MTT assay. It counts as functional, cell-based.
The test system of the next data set is A549. Nature of the data set: Cytotoxicity against human A549 cells by MTT assay. It counts as functional, cell-based. For orientation: Formazan colour is commonly taken as a measure of viable cells.
The nature of data set [1]: Cytotoxicity against human Bel7402 cells by MTT assay. The data set is classed as functional, cell-based. To be noted: Bel-7402.
A short description of data set [2]: Cytotoxicity against human BGC823 cells by MTT assay. The data set is classed as functional, cell-based. To be noted: BGC-823.
Data set [3] can be described thus: Cytotoxicity against mouse BV2 cells assessed as cell viability by MTT assay. To be noted: read-out: Activity. It counts as cell-based, BV-2. In a few lines:
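Murine microglial BV2 cells under the LPS-activation conditions of the NO assay. Viability read by MTT and expressed as a percentage of the LPS-only treatment group. Means ± SD from three independent experiments.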

The test system of another data set is HT-29. Nature of the data set: Cytotoxicity against human HT-29 cells by MTT assay. It counts as functional, cell-based.
Another data set deals with HepG2. Nature of the data set: Hepatoprotective activity against APAP-induced toxicity in human HepG2 cells assessed as cell survival rate at 10 uM incubated for 48 hrs by MTT assay. The data set is classed as functional. The following applies: HepG2, 48 h, read-out: Survival. The essentials: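 HepG2 cells grown in DMEM with 10% fetal calf serum and penicillin/streptomycin at 37 °C, 5% CO2, then seeded and incubated overnight. Test sample (10 μM) added together with APAP (final 8 mM) for 48 h. MTT at 0.5 mg/mL for 4 h, formazan dissolved in DMSO, absorbance read at 570 nm. Survival given as % of normal cells; bicyclol (10 μM) positive control; n = 3.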

Structures are written as SMILES.

With `CC(/C=C/[C@@]1(O)C(C)(C)CCC[C@@]1(C)O)=C\C(=O)O[C@H]1[C@H](O[C@@H]2OC=C[C@H]3[C@H](O)[C@@H]4O[C@]4(CO)[C@@H]23)O[C@H](CO)[C@@H](O)[C@@H]1O`, the IC50 in the data set on BV-2 is 2.5 µM; in the data set with A2780 it was over 10 µM; with A549, over 10 µM; in data set [1], over 10 µM; in data set [2] it was over 10 µM; with HT-29, over 10 µM. Moreover, the viability in data set [3] worked out at 91.7%.

In the case of `OC[C@H]1O[C@@H](O[C@@H]2OC=C[C@H]3[C@H](O)[C@@H]4O[C@]4(CO)[C@@H]23)[C@H](O)[C@@H](O)[C@@H]1O` [CATALPOL], the IC50 was 7.3 µM in the data set on BV-2; over 10 µM in the data set with A2780; over 10 µM in the data set with A549; over 10 µM in data set [1]; over 10 µM in data set [2]; over 10 µM in the data set on HT-29. For the same compound, the viability at 10 µM with HepG2 amounted to 69.1%. Also, the viability in data set [3] worked out at 86.1%.

One may read the IC50 as the point on the concentration scale where inhibition reaches its midpoint.
